ChEMBL document CHEMBL1143707, “7-Arylpiperazinylalkyl and 7-tetrahydroisoquinolinylalkyl derivatives of 8-alkoxy-purine-2,6-dione and some of their purine-2,6,8-trione analogs as 5-HT(1A), 5-HT(2A), and 5-HT(7) serotonin receptor ligands” (Bioorg Med Chem, 2007)

Legend:
Mus musculus [1] = experiment: Antidepressant activity in Swiss Albino mouse assessed as immobility time during final 4 mins of 6 mins session at 2.5 mg/kg, ip administered 30 mins before the test in forced-swimming test; format: functional; settings: route intraperitoneal
Summary of the method: (§1)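 Male Albino Swiss mice (24-28 g), ip in 1% aqueous Tween 80 suspension (10 mL/kg), 30 min pretest; single glass cylinder (25 cm high, 10 cm diameter), 6 cm water at 23–25 °C for 6 min; immobility (floating, minimal head-keeping movements) timed over final 4 min; n = 9-10/group; mean ± SEM.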

Mus musculus [2] = experiment: Decrease in body temperature in Swiss Albino mouse at 2.5 mg/kg, ip administered 30 mins before the test measured after 90 mins relative to control; format: functional; settings: route intraperitoneal
Summary of the method: (§2)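 Male Albino Swiss mice (24-28 g) given compound ip in 1% aqueous Tween 80 (10 mL/kg); rectal temperature read at 30, 60, 90 and 120 min post-dose; Δt versus basal temperature taken at start (initial ~36.0 °C); n = 8/group; mean ± SEM.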

[3] = target: T1, 5-hydroxytryptamine receptor 1A (Rattus norvegicus, UniProt P19327); experiment: Displacement of [3H]8-OH-DPAT from rat brain 5HT1A receptor
T1 sequence (P19327 whole entry): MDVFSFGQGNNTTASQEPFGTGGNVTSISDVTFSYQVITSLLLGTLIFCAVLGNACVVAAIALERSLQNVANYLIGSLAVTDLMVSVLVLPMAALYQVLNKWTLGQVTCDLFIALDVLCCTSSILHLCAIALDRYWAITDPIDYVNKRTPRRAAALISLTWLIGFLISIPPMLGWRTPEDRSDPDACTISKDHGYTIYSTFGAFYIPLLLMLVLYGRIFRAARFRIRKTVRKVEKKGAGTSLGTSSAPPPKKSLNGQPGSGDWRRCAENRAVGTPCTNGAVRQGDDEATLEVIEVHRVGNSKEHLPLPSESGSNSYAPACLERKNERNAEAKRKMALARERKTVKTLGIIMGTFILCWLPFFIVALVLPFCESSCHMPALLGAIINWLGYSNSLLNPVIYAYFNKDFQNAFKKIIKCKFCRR
Summary of the method: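 Rat hippocampal membranes; 1 nM [3H]-8-OH-DPAT; nonspecific binding with 10 μM 5-HT; 8–10 competitor concentrations in triplicate, ≥3 experiments; GF/B filtration, ice-cold buffer washes, scintillation counting; Ki by nonlinear regression with Cheng–Prusoff.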

Mus musculus [4] = experiment: Decrease in body temperature in Swiss Albino mouse at 5 mg/kg, ip administered 30 mins before the test measured after 90 mins relative to control; format: functional; settings: route intraperitoneal; summary of the method: as §2
Mus musculus [5] = experiment: Decrease in body temperature in Swiss Albino mouse at 5 mg/kg, ip administered 30 mins before the test measured after 60 mins relative to control; format: functional; settings: route intraperitoneal; summary of the method: as §2
Mus musculus [6] = experiment: Locomotor activity in Swiss Albino mouse assessed as number of crossings in 6 mins at 10 mg/kg, ip administered 30 mins before the test; format: functional; settings: route intraperitoneal
Summary of the method: (§3)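 Male Albino Swiss mice dosed ip 30 min before test (compound in 1% Tween 80; imipramine in distilled water); individual cages with IR beam sensors, consecutive beam breaks scored as ambulatory counts during first 6 min and over a 30-min session; n = 10/group; mean ± SEM.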

Mus musculus [7] = experiment: Locomotor activity in Swiss Albino mouse assessed as number of crossings in 6 mins at 5 mg/kg, ip administered 30 mins before the test; format: functional; settings: route intraperitoneal; summary of the method: as §3
[8] = target: 5-hydroxytryptamine receptor 2A (Rattus norvegicus, UniProt P14842); experiment: Displacement of [3H]ketanserin from rat brain 5HT2A receptor
Summary of the method: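 Rat brain membranes; 0.6 nM [3H]-ketanserin; nonspecific binding with 1 μM methysergide; 8–10 competitor concentrations in triplicate, ≥3 experiments; GF/B filtration, scintillation counting; Ki via Cheng–Prusoff.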

Mus musculus [9] = experiment: Decrease in body temperature in Swiss Albino mouse at 2.5 mg/kg, ip administered 30 mins before the test measured after 60 mins relative to control; format: functional; settings: route intraperitoneal; summary of the method: as §2
Mus musculus [10] = experiment: Decrease in body temperature in Swiss Albino mouse at 2.5 mg/kg, ip administered 30 mins before the test measured after 120 mins relative to control; format: functional; settings: route intraperitoneal; summary of the method: as §2
Mus musculus [11] = experiment: Decrease in body temperature in Swiss Albino mouse at 2.5 mg/kg, ip administered 30 mins before the test measured after 30 mins relative to control; format: functional; settings: route intraperitoneal; summary of the method: as §2
Mus musculus [12] = experiment: Anxiolytic activity in Swiss Albino mouse assessed as number of punished crossings for 60 secs at 2.5 mg/kg, ip administered 30 mins before the test in four-plate test; format: functional; settings: route intraperitoneal
Summary of the method: (§4)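 Male Albino Swiss mice (24-28 g), ip in 1% Tween 80 (10 mL/kg) 30 min before test; box with four metal floor plates, 120 V for 0.5 s on each plate-to-plate crossing after 15 s free exploration, 3 s shock-free if running continues; punished crossings counted over 60 s; n = 9-10/group; mean ± SEM.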

Mus musculus [13] = experiment: Anxiolytic activity in Swiss Albino mouse assessed as number of punished crossings for 60 secs at 5 mg/kg, ip administered 30 mins before the test in four-plate test; format: functional; settings: route intraperitoneal; summary of the method: as §4
Mus musculus [14] = experiment: Anxiolytic activity in Swiss Albino mouse assessed as number of punished crossings for 60 secs at 10 mg/kg, ip administered 30 mins before the test in four-plate test; format: functional; settings: route intraperitoneal; summary of the method: as §4
Mus musculus [15] = experiment: Locomotor activity in Swiss Albino mouse assessed as number of crossings in 30 mins at 5 mg/kg, ip administered 30 mins before the test; format: functional; settings: route intraperitoneal; summary of the method: as §3
Mus musculus [16] = experiment: Locomotor activity in Swiss Albino mouse assessed as number of crossings in 6 mins at 20 mg/kg, ip administered 30 mins before the test; format: functional; settings: route intraperitoneal; summary of the method: as §3
Mus musculus [17] = experiment: Effect on compound induced hypothermia in Swiss Albino mouse at 2.5 mg/kg, ip in presence of 0.1 mg/kg WAY 100635 after 30 mins relative to control; format: functional
Summary of the method: (§5)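 Male Albino Swiss mice; WAY 100635 0.1 mg/kg sc (in distilled water) 15 min before ip compound (1% Tween 80); rectal temperature at 30 and 60 min after compound; Δt from basal; n = 8/group; mean ± SEM.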

Mus musculus [18] = experiment: Locomotor activity in Swiss Albino mouse assessed as number of crossings in 30 mins at 20 mg/kg, ip administered 30 mins before the test; format: functional; settings: route intraperitoneal; summary of the method: as §3
Mus musculus [19] = experiment: Antidepressant activity in Swiss Albino mouse assessed as immobility time during final 4 mins of 6 mins session at 20 mg/kg, ip administered 30 mins before the test in forced-swimming test; format: functional; settings: route intraperitoneal; summary of the method: as §1
Mus musculus [20] = experiment: Antidepressant activity in Swiss Albino mouse assessed as immobility time during final 4 mins of 6 mins session at 10 mg/kg, ip administered 30 mins before the test in forced-swimming test; format: functional; settings: route intraperitoneal; summary of the method: as §1
Mus musculus [21] = experiment: Decrease in body temperature in Swiss Albino mouse at 5 mg/kg, ip administered 30 mins before the test measured after 30 mins relative to control; format: functional; settings: route intraperitoneal; summary of the method: as §2
[22] = target: 5-hydroxytryptamine receptor 7 (Rattus norvegicus, UniProt P32305); experiment: Displacement of [3H]5CT from 5HT7 receptor in Wistar rat hyphalamic membrane; format: cell membranes
Mus musculus [23] = experiment: Effect on compound induced hypothermia in Swiss Albino mouse at 2.5 mg/kg, ip in presence of 0.1 mg/kg WAY 100635 after 60 mins relative to control; format: functional; summary of the method: as §5
Mus musculus [24] = experiment: Antidepressant activity in Swiss Albino mouse assessed as immobility time during final 4 mins of 6 mins session at 5 mg/kg, ip administered 30 mins before the test in forced-swimming test; format: functional; settings: route intraperitoneal; summary of the method: as §1
Mus musculus [25] = experiment: Decrease in body temperature in Swiss Albino mouse at 5 mg/kg, ip administered 30 mins before the test measured after 120 mins relative to control; format: functional; settings: route intraperitoneal; summary of the method: as §2
Mus musculus [26] = experiment: Locomotor activity in Swiss Albino mouse assessed as number of crossings in 30 mins at 10 mg/kg, ip administered 30 mins before the test; format: functional; settings: route intraperitoneal; summary of the method: as §3
Mus musculus [27] = experiment: Effect on body temperature in Swiss Albino mouse assessed as decrease at 10 mg/kg, ip after 120 mins relative to initial temperature; format: functional; settings: route intraperitoneal; summary of the method: as §2
Mus musculus [28] = experiment: Effect on compound induced hypothermia in Swiss Albino mouse at 10 mg/kg, ip in presence of 0.1 mg/kg WAY 100635 after 60 mins relative to control; format: functional; summary of the method: as §5
Mus musculus [29] = experiment: Effect on compound induced hypothermia in Swiss Albino mouse at 10 mg/kg, ip in presence of 0.1 mg/kg WAY 100635 after 30 mins relative to control; format: functional; summary of the method: as §5
Mus musculus [30] = experiment: Effect on body temperature in Swiss Albino mouse assessed as decrease at 10 mg/kg, ip after 90 mins relative to initial temperature; format: functional; settings: route intraperitoneal; summary of the method: as §2
Mus musculus [31] = experiment: Effect on body temperature in Swiss Albino mouse assessed as decrease at 10 mg/kg, ip after 30 mins relative to initial temperature; format: functional; settings: route intraperitoneal; summary of the method: as §2
Mus musculus [32] = experiment: Effect on body temperature in Swiss Albino mouse assessed as decrease at 10 mg/kg, ip after 60 mins relative to initial temperature; format: functional; settings: route intraperitoneal; summary of the method: as §2

5-hydroxytryptamine receptor 7, sequence (P32305 whole entry): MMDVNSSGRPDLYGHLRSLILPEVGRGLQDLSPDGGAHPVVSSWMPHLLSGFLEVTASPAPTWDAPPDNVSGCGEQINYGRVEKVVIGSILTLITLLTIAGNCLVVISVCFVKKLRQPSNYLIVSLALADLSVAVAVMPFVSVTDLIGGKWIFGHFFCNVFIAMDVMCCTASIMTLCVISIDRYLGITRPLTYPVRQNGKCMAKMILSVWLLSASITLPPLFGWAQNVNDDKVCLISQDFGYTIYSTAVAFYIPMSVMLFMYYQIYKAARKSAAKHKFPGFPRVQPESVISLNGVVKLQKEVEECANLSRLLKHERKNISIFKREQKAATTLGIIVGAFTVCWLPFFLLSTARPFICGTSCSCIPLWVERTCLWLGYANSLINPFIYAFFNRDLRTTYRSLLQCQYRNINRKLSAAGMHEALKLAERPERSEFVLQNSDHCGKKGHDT
5-hydroxytryptamine receptor 2A, sequence (P14842 whole entry): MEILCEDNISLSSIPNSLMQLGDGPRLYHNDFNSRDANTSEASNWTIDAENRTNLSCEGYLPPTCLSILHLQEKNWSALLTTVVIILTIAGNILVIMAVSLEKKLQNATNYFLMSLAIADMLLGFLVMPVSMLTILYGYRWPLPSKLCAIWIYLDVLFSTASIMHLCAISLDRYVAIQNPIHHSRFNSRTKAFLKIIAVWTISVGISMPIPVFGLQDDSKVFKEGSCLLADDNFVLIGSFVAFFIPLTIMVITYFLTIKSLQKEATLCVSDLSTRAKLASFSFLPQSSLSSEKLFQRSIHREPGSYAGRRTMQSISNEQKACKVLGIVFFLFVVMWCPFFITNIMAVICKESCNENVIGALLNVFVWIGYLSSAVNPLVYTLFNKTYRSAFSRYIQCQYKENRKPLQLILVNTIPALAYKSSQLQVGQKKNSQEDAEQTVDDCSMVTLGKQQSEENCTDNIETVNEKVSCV

CCOc1nc2c(c(=O)n(C)c(=O)n2C)n1CCCCN1CCN(c2ccccc2OC)CC1.Cl
Activity (Mus musculus [1]): 154.4 s | Activity (Mus musculus [2]): -0.9 °C | Ki [3]: 11 nM | Activity (Mus musculus [4]): -1.5 °C | Activity (Mus musculus [5]): -1.9 °C | Activity (Mus musculus [6]): 56.2 | Activity (Mus musculus [7]): 125.5 | Ki [8]: 253 nM | Activity (Mus musculus [9]): -1 °C | Activity (Mus musculus [10]): -0.7 °C | Activity (Mus musculus [11]): -1.5 °C | Activity (Mus musculus [12]): 4.1 | Activity (Mus musculus [13]): 5.8 | Activity (Mus musculus [14]): 3.8 | Activity (Mus musculus [15]): 325 | Activity (Mus musculus [16]): 11.1 | Activity (Mus musculus [17]): -0.5 °C | Activity (Mus musculus [18]): 19.5 | Activity (Mus musculus [19]): 178.2 s | Activity (Mus musculus [20]): 122.6 s | Activity (Mus musculus [21]): -2.5 °C | Ki [22]: 54 nM | Activity (Mus musculus [23]): -0.3 °C | Activity (Mus musculus [24]): 126.9 s | Activity (Mus musculus [25]): -1.3 °C | Activity (Mus musculus [26]): 193.4

CCCOc1nc2c(c(=O)n(C)c(=O)n2C)n1CCCCN1CCN(c2cccc(Cl)c2)CC1
Ki [3]: 15 nM | Activity (Mus musculus [4]): -0.6 °C | Activity (Mus musculus [5]): -0.6 °C | Activity (Mus musculus [27]): -1.1 °C | Ki [8]: 28 nM | Activity (Mus musculus [28]): -0.9 °C | Activity (Mus musculus [29]): -1.4 °C | Activity (Mus musculus [30]): -1.1 °C | Activity (Mus musculus [21]): -0.7 °C | Ki [22]: 125 nM | Activity (Mus musculus [31]): -1.7 °C | Activity (Mus musculus [32]): -1.1 °C | Activity (Mus musculus [25]): -0.2 °C
